From ChEMBL document CHEMBL1649151, “Urinary bactericidal activity of Doripenem versus that of levofloxacin in patients with complicated urinary tract infections or pyelonephritis” (Antimicrob Agents Chemother, 2009) come the findings set out here.

Assay [1] has as its system Escherichia coli. As to the kind of experiment: Antimicrobial activity against Escherichia coli 2062717 B-P isolated from patient with pyelonephritis assessed as >3-log reduction in urinary bacterial titer after 4 hrs. It is filed as functional, Urine.
Assay [2] deals with Pseudomonas aeruginosa. Kind of assay: Antimicrobial activity against Pseudomonas aeruginosa 2062713 B-Q isolated from patient with pyelonephritis by Etest. It counts as functional.
Assay [3] has as its system Escherichia coli. As to the kind of experiment: Antimicrobial activity against Escherichia coli 2297257 B-W isolated from patient with pyelonephritis by Etest. It is filed as functional.
The test system of assay [4] is Escherichia coli. As to the kind of experiment: Antimicrobial activity against Escherichia coli 1821385 B-C isolated from patient with pyelonephritis by Etest. It is filed as functional.
The test system of assay [5] is Escherichia coli. As to the kind of experiment: Antimicrobial activity against Escherichia coli 1780063 B-A isolated from patient with pyelonephritis assessed as >3-log reduction in urinary bacterial titer after 8 hrs. It is filed as functional, Urine. Put shortly: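 Urine was collected before dosing and on day 3 of i.v. therapy (steady state), in 4-h intervals from infusion start (0–4 to 20–24 h), stored at −80°C and sterile filtered. It was serially diluted twofold (1:0 to 1:131,072) in the patient's drug-free pre-dose urine. Microdilution used an inoculum of 1.0 x 10^6–9.5 x 10^6 CFU/ml, incubated 18 h at 37°C, then subcultured 24 h on blood agar. The endpoint was >99.9% kill, reported as reciprocal titer.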

For assay [6], the system named is Escherichia coli. Kind of assay: Antimicrobial activity against Escherichia coli 1821385 B-C isolated from patient with pyelonephritis assessed as >3-log reduction in urinary bacterial titer after 16 hrs. It counts as functional, Urine. The method, boiled down: (§1)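 Urine was collected on day 3 of i.v. therapy (steady state) over 4-h intervals from infusion start (0–4 to 20–24 h), stored at –80°C and sterile filtered. It was serially diluted twofold (1:0 up to 1:131,072) in the patient's own pre-dose drug-free urine. Microdilution used a final inoculum of 1.0 x 10^6 to 9.5 x 10^6 CFU/ml, incubated 18 h at 37°C in air. 10 µl was subcultured onto 5% blood Columbia agar for 24 h at 37°C. The bactericidal endpoint was >99.9% (>3-log) kill, reported as a reciprocal titer.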

Assay [7] has as its system Escherichia coli. Kind of assay: Antimicrobial activity against Escherichia coli 2062717 B-P isolated from patient with pyelonephritis assessed as >3-log reduction in urinary bacterial titer after 20 hrs. It counts as functional, Urine.
In assay [8] the test system is Escherichia coli. As to the kind of experiment: Antimicrobial activity against Escherichia coli 1889645 B-I isolated from patient with pyelonephritis assessed as >3-log reduction in urinary bacterial titer after 4 hrs. It counts as functional, Urine. The method, boiled down: as §1
Assay [9] deals with Escherichia coli. Kind of assay: Antimicrobial activity against Escherichia coli 1889646 B-F isolated from patient with pyelonephritis assessed as >3-log reduction in urinary bacterial titer after 12 hrs. It is filed as functional, Urine. Put shortly: as §1
Assay [10] concerns Pseudomonas aeruginosa. Kind of assay: Antimicrobial activity against Pseudomonas aeruginosa 2062713 B-Q isolated from patient with pyelonephritis assessed as >3-log reduction in urinary bacterial titer after 8 hrs. It is filed as functional, Urine.
For assay [11], the system named is Escherichia coli. Kind of assay: Antimicrobial activity against Escherichia coli 2062716 B-R isolated from patient with pyelonephritis assessed as >3-log reduction in urinary bacterial titer after 12 hrs. It is filed as functional, Urine. The method, boiled down:
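Patient urine was collected on day 3 of i.v. therapy (steady state) over 4-h intervals after infusion start, stored at –80°C, and sterile filtered. It was twofold serially diluted (1:0 to 1:131,072) in the patient's own pre-dose drug-free urine, inoculated to 1.0 x 10^6–9.5 x 10^6 CFU/ml, and incubated for 18 h at 37°C. Subcultures were grown on blood agar for 24 h. The UBT is the reciprocal of the highest dilution giving >99.9% kill.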

The test system of assay [12] is Staphylococcus aureus. Kind of assay: Antimicrobial activity against Staphylococcus aureus 1889640 A-Z isolated from patient with pyelonephritis assessed as >3-log reduction in urinary bacterial titer after 20 hrs. It is filed as functional, Urine.
Assay [13] concerns Staphylococcus epidermidis. Kind of assay: Antimicrobial activity against Staphylococcus epidermidis 1949822 B-J isolated from patient with pyelonephritis assessed as >3-log reduction in urinary bacterial titer after 4 hrs. It is filed as functional, Urine.
In assay [14] the test system is Staphylococcus epidermidis. As to the kind of experiment: Antimicrobial activity against Staphylococcus epidermidis 1949822 B-J isolated from patient with pyelonephritis assessed as >3-log reduction in urinary bacterial titer after 8 hrs. It counts as functional, Urine.
Assay [15] has as its system Escherichia coli. Kind of assay: Antimicrobial activity against Escherichia coli 1780064 A-X isolated from patient with pyelonephritis by Etest. It counts as functional.
In assay [16] the test system is Staphylococcus epidermidis. Kind of assay: Antimicrobial activity against Staphylococcus epidermidis 2297262-9 B-V isolated from patient with pyelonephritis assessed as >3-log reduction in urinary bacterial titer after 20 hrs. It is filed as functional, Urine.
The test system of assay [17] is Staphylococcus aureus. Kind of assay: Antimicrobial activity against Staphylococcus aureus 1889640 A-Z isolated from patient with pyelonephritis assessed as >3-log reduction in urinary bacterial titer after 12 hrs. It is filed as functional, Urine.
For assay [18], the system named is Escherichia coli. As to the kind of experiment: Antimicrobial activity against Escherichia coli 1889647 B-H isolated from patient with pyelonephritis by Etest. It is filed as functional.
Assay [19] deals with Escherichia coli. Kind of assay: Antimicrobial activity against Escherichia coli 2062716 B-R isolated from patient with pyelonephritis by Etest. It is filed as functional.

Values after ≈ are worked out from the molar mass of the structure shown.

The MIC is the lowest concentration that inhibits growth of the organism. For the compound `C[C@@H](O)[C@H]1C(=O)N2C(C(=O)O)=C(S[C@@H]3CN[C@H](CNS(N)(=O)=O)C3)[C@H](C)[C@H]12` [DORIPENEM], the urinary bactericidal titer came out at 32800 reciprocal titer with Escherichia coli [1]; 1024 reciprocal titer with Escherichia coli [5]; 8192 reciprocal titer with Escherichia coli [6]; 32800 reciprocal titer in the assay with Escherichia coli [7]; 65500 reciprocal titer in the assay on Escherichia coli [8]; 32800 reciprocal titer in the assay with Escherichia coli [9]. Moreover, the MIC in the assay on Pseudomonas aeruginosa [2] was found to be 0.5 µg/mL (≈ 1.19 µM); in the assay on Escherichia coli [3], 0.015 µg/mL (≈ 0.0357 µM); against Escherichia coli [4], 0.03 µg/mL (≈ 0.0713 µM).

As for `C[C@H]1COc2c(N3CCN(C)CC3)c(F)cc3c(=O)c(C(=O)O)cn1c23.C[C@H]1COc2c(N3CCN(C)CC3)c(F)cc3c(=O)c(C(=O)O)cn1c23.O` [LEVOFLOXACIN], the urinary bactericidal titer with Pseudomonas aeruginosa [10] came to 4 reciprocal titer; in the assay with Escherichia coli [11] it was 512 reciprocal titer; in the assay with Staphylococcus aureus [12], 64 reciprocal titer; in assay [13] it was 4 reciprocal titer; in assay [14], 4 reciprocal titer; in assay [16], 2 reciprocal titer. Further, the urinary bactericidal titer with Staphylococcus aureus [17] was determined as 128 reciprocal titer. Besides, the MIC in the assay on Escherichia coli [15] was 0.047 µg/mL; against Escherichia coli [18], less than 0.03 µg/mL; in the assay on Escherichia coli [19], 0.032 µg/mL.
